One assay concerns BaF3. As to the kind of experiment: Antiproliferative activity against mouse BA/F3 cells harboring KRAS G12D mutant after 72 hrs in presence of IL-3 by CellTiter-Glo assay. Type of assay: functional, cell-based. Particulars: BaF3, 72 h.
In assay [1] the target is Mitogen-activated protein kinase 1 (Homo sapiens) (UniProt P28482). In words: Inhibition of Erk2 in human SKCO1 cells at 1 uM after 4 hrs using biotin labeled DLKPSNLLLNTTCDLK probe by mass-spectrometric analysis relative to control. Type of assay: cell-based.
Assay [2] concerns the target Mitogen-activated protein kinase 3 (Homo sapiens) (UniProt P27361). In words: Inhibition of Erk1 in human SKCO1 cells at 1 uM after 4 hrs using biotin labeled DLKPSNLLINTTCDLK probe by mass-spectrometric analysis relative to control. Type of assay: cell-based.
Assay [3] addresses Cyclin-dependent kinase 6 (Homo sapiens) (UniProt Q00534). As to the kind of experiment: Inhibition of CDK6 in human SKCO1 cells at 1 uM after 4 hrs using biotin labeled DLKPQNILVTSSGQIK probe by mass-spectrometric analysis relative to control. Type of assay: cell-based.
The subject of the next assay is NALM-6. As to the kind of experiment: Antiproliferative activity against human NALM6 cells harboring NARS A146T mutant at […] to […] nM after 72 hrs by CellTiter-Glo assay. Type of assay: functional, cell-based.
A further assay concerns SW-620. As to the kind of experiment: Antiproliferative activity against human SW620 cells harboring KRAS G12V mutant after 72 hrs by CellTiter-Glo assay. To be noted: SW-620, 72 h. Type of assay: functional, cell-based.
Assay [4] has as its target Ephrin type-B receptor 2 (Homo sapiens) (UniProt P29323). In words: Inhibition of EphB2 in human SKCO1 cells at 1 uM after 4 hrs using biotin labeled FLEDDTSDPTYTSALGGKIPIR probe by mass-spectrometric analysis relative to control. Type of assay: cell-based.
The next assay has as its system HEL. In words: Antiproliferative activity against human HEL cells at […] to […] nM after 72 hrs by CellTiter-Glo assay. The format is functional, cell-based.
Assay [5] in a line: Antiproliferative activity against human URMC6 cells harboring wild type KRAS after 72 hrs by CellTiter-Glo assay. The format is functional, cell-based.
Assay [6] deals with Mitogen-activated protein kinase 8 (Homo sapiens) (UniProt P45983). In words: Inhibition of JNK1 in human SKCO1 cells at 1 uM after 4 hrs using biotin labeled DLKPSNIVVK probe by mass-spectrometric analysis relative to control. The format is cell-based.
Assay [7] concerns the target Tyrosine-protein kinase SYK (Homo sapiens) (UniProt P43405). As to the kind of experiment: Inhibition of SYK in human SKCO1 cells at 1 uM after 4 hrs using biotin labeled ISDFGLSKALR probe by mass-spectrometric analysis relative to control. The format is cell-based. In outline: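 Live SK-CO-1 cells exposed to compound at 1 μM or DMSO for 4 h (KiNativ). Lysates then labeled with lysine-reactive ATP/ADP-biotin probe, and probe-labeled kinase peptides quantified by mass spectrometry. Percent inhibition of probe-dependent recovery calculated relative to DMSO-treated cells.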

The target in assay [8] is Eukaryotic elongation factor 2 kinase (Homo sapiens) (UniProt O00418). As to the kind of experiment: Inhibition of eEF2K in human SKCO1 cells at 1 uM after 4 hrs using biotin labeled YIKYNSNSGFVR probe by mass-spectrometric analysis relative to control. Type of assay: cell-based.
In assay [9] the target is Mitogen-activated protein kinase 14 (Homo sapiens) (UniProt Q16539). In words: Inhibition of p38a in human SKCO1 cells at 1 uM after 4 hrs using biotin labeled QELNKTIWEVPER probe by mass-spectrometric analysis relative to control. Type of assay: cell-based. The method, boiled down: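 Live SK-CO-1 cells were treated at 1 μM for 4 h alongside DMSO controls, then lysed. Lysates were labelled with a lysine-reactive ATP or ADP-biotin probe, and probe-dependent peptide recovery was quantified by mass spectrometry. Inhibition (%) is relative to DMSO-treated cells.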

Assay [10] addresses Dual specificity mitogen-activated protein kinase kinase 1 (Homo sapiens) (UniProt Q02750). In words: Inhibition of MAP2K1 in human SKCO1 cells at 1 uM after 4 hrs using biotin labeled DVKPSNILVNSR probe by mass-spectrometric analysis relative to control. Type of assay: cell-based. The method, boiled down: (§1)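 Live SK-CO-1 cells treated 4 h at 1 μM (DMSO control); cells lysed and lysates labeled with lysine-reactive ATP/ADP-biotin probe (KiNativ); probe-labeled kinase peptides quantified by mass spectrometry; inhibition expressed as percent reduction in probe-dependent recovery versus DMSO-treated cells.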

In assay [11] the target is Dual specificity mitogen-activated protein kinase kinase 2 (Homo sapiens) (UniProt P36507). In words: Inhibition of MAP2K2 in human SKCO1 cells at 1 uM after 4 hrs using biotin labeled DVKPSNILVNSR probe by mass-spectrometric analysis relative to control. The format is cell-based. The method, boiled down:
as §1

For assay [12], the target named is T1, Dual specificity mitogen-activated protein kinase kinase 4 (Homo sapiens) (UniProt P45985).
T1 sequence (whole entry): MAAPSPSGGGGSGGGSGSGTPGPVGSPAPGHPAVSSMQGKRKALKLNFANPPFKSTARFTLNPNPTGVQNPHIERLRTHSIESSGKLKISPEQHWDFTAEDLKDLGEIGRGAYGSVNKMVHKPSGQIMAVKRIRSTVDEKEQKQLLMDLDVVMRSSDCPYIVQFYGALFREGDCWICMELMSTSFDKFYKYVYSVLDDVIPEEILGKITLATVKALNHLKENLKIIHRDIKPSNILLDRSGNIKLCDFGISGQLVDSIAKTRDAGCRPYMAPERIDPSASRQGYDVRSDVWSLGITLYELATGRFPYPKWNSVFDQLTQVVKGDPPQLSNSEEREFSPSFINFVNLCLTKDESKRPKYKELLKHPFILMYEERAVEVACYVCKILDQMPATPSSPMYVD
As to the kind of experiment: Inhibition of MAP2K4 in human SKCO1 cells at 1 uM after 4 hrs using biotin labeled DIKPSNILLDR probe by mass-spectrometric analysis relative to control. Type of assay: cell-based.

In assay [13] the target is T2, Mitogen-activated protein kinase kinase kinase 7 (Homo sapiens) (UniProt O43318).
T2 sequence (whole entry): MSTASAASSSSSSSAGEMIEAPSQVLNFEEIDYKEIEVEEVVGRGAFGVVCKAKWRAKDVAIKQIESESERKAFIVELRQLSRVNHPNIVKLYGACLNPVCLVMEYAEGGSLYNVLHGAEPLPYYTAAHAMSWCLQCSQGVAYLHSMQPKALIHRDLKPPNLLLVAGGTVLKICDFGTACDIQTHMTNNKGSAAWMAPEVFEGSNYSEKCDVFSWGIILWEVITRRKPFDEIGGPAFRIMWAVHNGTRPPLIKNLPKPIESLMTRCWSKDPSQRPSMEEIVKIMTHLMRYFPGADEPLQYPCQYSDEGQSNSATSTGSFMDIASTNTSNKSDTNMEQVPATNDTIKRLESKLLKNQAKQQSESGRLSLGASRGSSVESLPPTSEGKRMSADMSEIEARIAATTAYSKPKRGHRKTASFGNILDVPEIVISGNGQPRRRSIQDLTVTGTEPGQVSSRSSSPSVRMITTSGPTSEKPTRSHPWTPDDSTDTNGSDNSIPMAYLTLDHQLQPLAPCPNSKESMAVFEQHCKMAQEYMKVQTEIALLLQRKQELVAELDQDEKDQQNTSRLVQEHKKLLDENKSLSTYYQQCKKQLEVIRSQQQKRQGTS
To be noted: 0.6 uM.

The target of assay [14] is T2, Mitogen-activated protein kinase kinase kinase 7 (Homo sapiens). Particulars: NCI-H358, 1 uM.

Each structure is given as a SMILES string. Activity calls are given as the source filed them. The rule behind the calls is not given here.

Mitogen-activated protein kinase 8 (Homo sapiens), sequence (P45983 whole entry): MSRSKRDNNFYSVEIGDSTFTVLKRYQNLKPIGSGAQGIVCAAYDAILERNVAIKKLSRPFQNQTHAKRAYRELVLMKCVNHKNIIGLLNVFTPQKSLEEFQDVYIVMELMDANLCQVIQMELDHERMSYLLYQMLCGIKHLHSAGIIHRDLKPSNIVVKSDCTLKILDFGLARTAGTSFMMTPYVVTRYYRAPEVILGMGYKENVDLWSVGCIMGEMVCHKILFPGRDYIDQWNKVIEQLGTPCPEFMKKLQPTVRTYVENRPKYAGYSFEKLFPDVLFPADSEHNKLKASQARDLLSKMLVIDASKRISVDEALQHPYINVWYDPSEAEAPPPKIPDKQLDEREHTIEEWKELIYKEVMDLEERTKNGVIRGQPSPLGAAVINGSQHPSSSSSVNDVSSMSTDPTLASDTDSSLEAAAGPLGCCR
Eukaryotic elongation factor 2 kinase (Homo sapiens), sequence (O00418 whole entry): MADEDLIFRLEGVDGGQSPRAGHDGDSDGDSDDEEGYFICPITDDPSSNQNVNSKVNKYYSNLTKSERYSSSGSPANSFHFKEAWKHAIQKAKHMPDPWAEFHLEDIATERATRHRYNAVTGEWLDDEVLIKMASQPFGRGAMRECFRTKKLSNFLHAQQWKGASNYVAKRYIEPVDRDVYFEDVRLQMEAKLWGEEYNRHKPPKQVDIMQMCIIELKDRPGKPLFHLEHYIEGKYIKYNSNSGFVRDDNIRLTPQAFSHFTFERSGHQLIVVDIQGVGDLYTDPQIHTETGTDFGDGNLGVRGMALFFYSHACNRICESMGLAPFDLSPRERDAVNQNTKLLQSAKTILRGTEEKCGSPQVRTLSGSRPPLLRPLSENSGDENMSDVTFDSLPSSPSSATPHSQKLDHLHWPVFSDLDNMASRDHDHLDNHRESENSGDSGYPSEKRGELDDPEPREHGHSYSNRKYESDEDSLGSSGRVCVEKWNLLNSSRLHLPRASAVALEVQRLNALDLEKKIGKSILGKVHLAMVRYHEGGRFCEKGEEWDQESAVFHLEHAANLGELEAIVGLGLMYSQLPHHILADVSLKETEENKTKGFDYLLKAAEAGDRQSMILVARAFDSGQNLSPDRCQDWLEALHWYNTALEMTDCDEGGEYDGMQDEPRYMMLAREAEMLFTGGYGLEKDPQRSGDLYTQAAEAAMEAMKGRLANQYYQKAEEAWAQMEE
Ephrin type-B receptor 2 (Homo sapiens), sequence (P29323 whole entry): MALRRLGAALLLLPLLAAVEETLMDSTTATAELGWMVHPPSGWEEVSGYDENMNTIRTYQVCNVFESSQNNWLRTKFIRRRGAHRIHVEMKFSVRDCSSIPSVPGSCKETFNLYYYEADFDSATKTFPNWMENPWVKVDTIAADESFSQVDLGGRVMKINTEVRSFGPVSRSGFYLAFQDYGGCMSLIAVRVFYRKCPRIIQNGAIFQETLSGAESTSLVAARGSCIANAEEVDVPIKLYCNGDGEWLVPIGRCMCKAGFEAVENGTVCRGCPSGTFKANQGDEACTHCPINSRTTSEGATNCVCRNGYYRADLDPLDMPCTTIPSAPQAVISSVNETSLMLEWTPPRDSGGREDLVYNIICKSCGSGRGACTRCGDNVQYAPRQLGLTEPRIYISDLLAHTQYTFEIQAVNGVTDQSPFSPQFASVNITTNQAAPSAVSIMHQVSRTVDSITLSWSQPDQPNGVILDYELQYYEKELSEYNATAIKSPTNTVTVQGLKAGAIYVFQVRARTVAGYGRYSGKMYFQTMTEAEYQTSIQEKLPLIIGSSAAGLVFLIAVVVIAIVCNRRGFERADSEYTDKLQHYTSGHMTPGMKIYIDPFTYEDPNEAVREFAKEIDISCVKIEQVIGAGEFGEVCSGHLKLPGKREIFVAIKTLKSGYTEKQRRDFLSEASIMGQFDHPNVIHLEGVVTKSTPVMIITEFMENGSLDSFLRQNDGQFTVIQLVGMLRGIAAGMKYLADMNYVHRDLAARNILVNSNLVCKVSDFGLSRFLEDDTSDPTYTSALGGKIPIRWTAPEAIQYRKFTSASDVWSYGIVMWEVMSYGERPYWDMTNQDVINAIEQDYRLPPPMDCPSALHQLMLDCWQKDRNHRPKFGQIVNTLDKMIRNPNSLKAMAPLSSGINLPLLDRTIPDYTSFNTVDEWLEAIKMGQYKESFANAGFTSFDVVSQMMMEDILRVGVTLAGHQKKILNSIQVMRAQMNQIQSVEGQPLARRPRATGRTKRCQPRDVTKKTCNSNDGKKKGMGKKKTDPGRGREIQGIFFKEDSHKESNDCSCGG
Mitogen-activated protein kinase 3 (Homo sapiens), sequence (P27361 whole entry): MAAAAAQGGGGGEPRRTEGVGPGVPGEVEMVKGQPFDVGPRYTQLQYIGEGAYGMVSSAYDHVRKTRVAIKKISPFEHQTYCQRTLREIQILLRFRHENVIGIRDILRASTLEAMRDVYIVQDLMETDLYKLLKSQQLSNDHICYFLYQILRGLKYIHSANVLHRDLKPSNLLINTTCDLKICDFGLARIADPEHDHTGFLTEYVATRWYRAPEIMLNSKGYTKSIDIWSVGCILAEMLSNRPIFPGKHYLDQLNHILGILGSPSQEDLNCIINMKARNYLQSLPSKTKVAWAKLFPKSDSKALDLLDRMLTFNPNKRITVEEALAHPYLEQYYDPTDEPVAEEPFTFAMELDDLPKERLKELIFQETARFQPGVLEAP
Dual specificity mitogen-activated protein kinase kinase 2 (Homo sapiens), sequence (P36507 whole entry): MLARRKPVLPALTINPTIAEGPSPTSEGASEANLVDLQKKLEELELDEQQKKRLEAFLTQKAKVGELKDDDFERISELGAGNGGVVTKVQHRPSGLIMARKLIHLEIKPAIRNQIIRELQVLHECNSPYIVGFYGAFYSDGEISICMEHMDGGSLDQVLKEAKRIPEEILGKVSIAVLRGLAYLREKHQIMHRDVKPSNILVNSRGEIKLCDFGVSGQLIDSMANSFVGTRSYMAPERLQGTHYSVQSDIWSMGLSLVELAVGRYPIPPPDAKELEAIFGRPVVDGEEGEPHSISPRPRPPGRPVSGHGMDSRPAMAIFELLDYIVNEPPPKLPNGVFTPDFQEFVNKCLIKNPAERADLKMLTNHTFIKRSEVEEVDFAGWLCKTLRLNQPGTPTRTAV
Dual specificity mitogen-activated protein kinase kinase 1 (Homo sapiens), sequence (Q02750 whole entry): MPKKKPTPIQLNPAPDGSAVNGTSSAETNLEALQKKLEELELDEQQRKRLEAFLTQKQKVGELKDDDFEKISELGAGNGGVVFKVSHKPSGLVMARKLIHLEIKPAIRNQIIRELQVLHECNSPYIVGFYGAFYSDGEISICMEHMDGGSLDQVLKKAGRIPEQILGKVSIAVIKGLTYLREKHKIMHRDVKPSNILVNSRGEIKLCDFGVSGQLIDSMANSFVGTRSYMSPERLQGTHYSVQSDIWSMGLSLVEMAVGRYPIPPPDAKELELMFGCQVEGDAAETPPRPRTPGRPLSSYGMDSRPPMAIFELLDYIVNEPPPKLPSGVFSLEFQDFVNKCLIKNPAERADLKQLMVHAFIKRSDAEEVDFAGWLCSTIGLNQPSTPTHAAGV
Cyclin-dependent kinase 6 (Homo sapiens), sequence (Q00534 whole entry): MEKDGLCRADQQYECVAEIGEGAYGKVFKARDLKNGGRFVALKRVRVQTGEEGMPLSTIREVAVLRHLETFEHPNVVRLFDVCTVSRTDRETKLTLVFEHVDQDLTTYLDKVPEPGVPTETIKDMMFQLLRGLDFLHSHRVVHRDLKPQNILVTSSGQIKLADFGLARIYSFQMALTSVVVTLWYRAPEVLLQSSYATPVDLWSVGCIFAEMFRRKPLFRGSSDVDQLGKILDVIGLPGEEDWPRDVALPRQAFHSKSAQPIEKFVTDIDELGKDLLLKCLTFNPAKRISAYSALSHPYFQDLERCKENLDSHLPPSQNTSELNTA
Mitogen-activated protein kinase 1 (Homo sapiens), sequence (P28482 whole entry): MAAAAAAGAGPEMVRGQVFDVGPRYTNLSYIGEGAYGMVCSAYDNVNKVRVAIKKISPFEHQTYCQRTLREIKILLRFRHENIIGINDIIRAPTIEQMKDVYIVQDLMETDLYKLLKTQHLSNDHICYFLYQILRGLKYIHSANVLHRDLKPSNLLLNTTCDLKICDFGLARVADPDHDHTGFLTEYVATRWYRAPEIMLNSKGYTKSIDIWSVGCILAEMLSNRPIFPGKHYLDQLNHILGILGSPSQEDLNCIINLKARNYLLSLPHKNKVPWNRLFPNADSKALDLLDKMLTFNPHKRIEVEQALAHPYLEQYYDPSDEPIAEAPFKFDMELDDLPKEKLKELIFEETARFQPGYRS
Mitogen-activated protein kinase 14 (Homo sapiens), sequence (Q16539 whole entry): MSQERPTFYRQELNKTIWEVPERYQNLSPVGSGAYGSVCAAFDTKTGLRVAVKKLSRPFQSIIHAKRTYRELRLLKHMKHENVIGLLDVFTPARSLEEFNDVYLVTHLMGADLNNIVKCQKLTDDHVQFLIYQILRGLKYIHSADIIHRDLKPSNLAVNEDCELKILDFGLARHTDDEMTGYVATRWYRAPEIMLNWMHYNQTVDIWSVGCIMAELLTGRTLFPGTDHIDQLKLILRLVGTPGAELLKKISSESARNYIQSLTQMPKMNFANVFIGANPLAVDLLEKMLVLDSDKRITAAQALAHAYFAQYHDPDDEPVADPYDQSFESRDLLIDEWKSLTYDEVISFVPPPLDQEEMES

For `C=CC(=O)Nc1ccccc1Oc1nc(Nc2cnn(CCOC)c2)ncc1Cl`, the IC50 with BaF3 was determined as 302 nM; in the assay with SW-620, 506 nM; in [5] it was 2620 nM. In addition, the inhibition in [1] is 55.7%; in assay [2], 42.7%; in assay [3], 54.5%; in [4] it was 13.7%; in [6], 0.8%; in assay [7], -0.4%. Moreover, the inhibition turned out to be 6.7% in assay [8], 12.7% in assay [9], 7.9% in assay [10] and 7.9% in assay [11]. The result with NALM-6 and with HEL was inactive.

Regarding `COc1cc(O)c2c(c1)/C=C/C[C@H](O)[C@H](O)C(=O)/C=C\C[C@H](C)OC2=O`, the IC50 with BaF3 worked out at 12 nM; with SW-620, 2540 nM; in assay [5], 1450 nM. For the same compound, the inhibition was 26.2% in [12]; 68.8% in assay [3]; 24.2% in assay [4]; -7.7% in assay [8]; 10.2% in assay [9]; 95% in [10]. For the same compound, the inhibition in assay [11] turned out to be 95%. The inhibition entry in [13] and in [14] was “Active” each time.

In the case of `C=CC(=O)Nc1ccccc1Nc1nc(Nc2ccc(N3CCN(C)CC3)cc2)ncc1Cl`, the inhibition was 42.6% in assay [1]; 24.9% in assay [12]; 5.2% in assay [2]; 70% in [6]; -1.2% in assay [7]. Also, the outcome in the assay with NALM-6 and with HEL was inactive. For the same compound, the inhibition entry in assay [13] and in assay [14] was “Active” in each case.

These data come from ChEMBL document CHEMBL4118021, “Studies of TAK1-centered polypharmacology with novel covalent TAK1 inhibitors” (Bioorg Med Chem, 2017).
